The source made the active and inactive calls. The rule behind the calls is not given here.

This is an account of results in ChEMBL document CHEMBL4339193, “Phenotypic Screening-Based Identification of 3,4-Disubstituted Piperidine Derivatives as Macrophage M2 Polarization Modulators: An Opportunity for Treating Multiple Sclerosis” (J Med Chem, 2019).

Series [1] concerns RAW264.7. Description: Modulation of M1 polarization in mouse RAW264.7 cells assessed as change in Mcp1 mRNA expression at 300 nM measured after 24 hrs by qRT-PCR analysis relative to control. In kind it is functional, cell-based. The note with it: RAW264.7, 24 h, read-out: FC. The essentials:
(§1)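 RAW264.7 cells (DMEM, 10% FBS) exposed 24 h to 300 nM compound alone; LPS 50 ng/ml as positive control. Mcp1 mRNA by qRT-PCR; fold change = dosed group level / control group level.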

The test system of series [2] is RAW264.7. The series is described as follows: Modulation of M2 polarization in mouse RAW264.7 cells assessed as change in Arg1 mRNA expression at 300 nM measured after 24 hrs by qRT-PCR analysis relative to control. In kind it is functional. Put shortly:
(§2)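 RAW264.7 cells (DMEM, 10% FBS) given 300 nM compound for 24 h; IL-4 20 ng/ml as positive control. Arg1 mRNA measured by qRT-PCR; fold change = expression in dosed group / expression in untreated control.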
(In general: Quantitative PCR measures a nucleic acid by following its amplification.)

The subject of series [3] is RAW264.7. Description: Modulation of M1 polarization in mouse RAW264.7 cells assessed as up regulation of Mcp1 mRNA expression at 300 nM measured after 24 hrs by qRT-PCR analysis. The note with it: raw264.7, 24 h, 0.3 µM. In kind it is cell-based. Put shortly:
as §1

The test system of series [4] is RAW264.7. The series is described as follows: Modulation of M2 polarization in mouse RAW264.7 cells assessed as up regulation of Arg1 mRNA expression at 300 nM measured after 24 hrs by qRT-PCR analysis. The series is classed as functional, cell-based. The essentials:
as §2

On to `Cc1ccc([C@@H]2CN(C(=O)c3ccc(-c4ccn[nH]4)cc3)C[C@H]2N(C)C)cc1`, for which the fold induction at 0.3 µM with RAW264.7 [1] was 1.24. In the series with RAW264.7 [2], the “fold change (FC)” value is recorded as 4.85.
Turning to `O=C(NCCN1CCC(c2ccccc2)CC1)c1ccc(-c2cc[nH]n2)cc1`, in the series with RAW264.7 [1], the fold induction at 0.3 µM came to 2.14. Further, the “fold change (FC)” value in the series on RAW264.7 [2] amounted to 3.92.
The matching figures for `COc1ccccc1C(=O)N[C@@H]1CNCC[C@H]1c1cccc(F)c1.Cl`: 1.42 and 1.32.
For `Cl.Cn1nccc1-c1ccc(C(=O)N[C@@H]2CNCC[C@H]2c2ccc(Cl)c(C(F)(F)F)c2)cc1Cl` the same measures were 1.49 and 5.08.
For the compound `Cl.Cn1ncc(Cl)c1-c1ccc(C(=O)N[C@@H]2CNCC[C@H]2c2ccc(Cl)c(C(F)(F)F)c2)c(F)c1`, the fold induction at 0.3 µM in the series on RAW264.7 [1] turned out to be 3.54. Also, the “fold change (FC)” value in the series on RAW264.7 [2] came out at 10.33.
On to `Cl.Cn1nccc1-c1ccc(C(=O)N[C@@H]2CNCC[C@H]2c2ccc(F)c(F)c2)c(F)c1`, for which the fold induction at 0.3 µM with RAW264.7 [1] amounted to 0.39. In the series with RAW264.7 [2], the “fold change (FC)” value came to 3.99.
The matching figures for `O=C(NCC(c1ccccc1F)N1CCCC1)c1ccc(-c2cc[nH]n2)cc1` (stereo unspecified): 1.34 and 1.09.
With `Cl.Cn1nccc1-c1ccc(C(=O)N[C@H]2CNCC[C@@H]2c2cccc(F)c2)c(F)c1`, the fold induction at 0.3 µM in the series on RAW264.7 [1] was determined as 1.76. In addition, in the series on RAW264.7 [2], the “fold change (FC)” value amounted to 0.31.
Turning to `Cc1cc(C(=O)N[C@@H]2CNCC[C@H]2c2cccc(F)c2)ccc1-c1c(Br)cnn1C.Cl`, the fold induction at 0.3 µM with RAW264.7 [1] came out at 1.89. Besides, the “fold change (FC)” value in the series with RAW264.7 [2] is 6.54.
The matching figures for `COc1ccc(NC(=O)c2ccc(-c3ccnn3C)cc2F)cc1`: 2.16 and 3.86.
Take `Cl.Cn1ncc(Cl)c1-c1ccc(C(=O)N[C@@H]2CNCC[C@H]2c2ccc(Cl)c(C(F)(F)F)c2)cc1`: the fold induction at 0.3 µM in the series on RAW264.7 [1] worked out at 5.08. In addition, the “fold change (FC)” value in the series on RAW264.7 [2] is 2.82.
For `Cn1nccc1C(=O)N1C[C@@H](c2cc(F)cc(F)c2)[C@@H]2[C@H]1C1CCN2CC1` the same measures were 1.95 and 2.22.
Consider `Cc1cc(-c2c(Br)cnn2C)cnc1C(=O)N[C@@H]1CNCC[C@H]1c1cccc(F)c1.Cl`, for which the fold induction at 0.3 µM in the series on RAW264.7 [1] is 1.63. For the same compound, the “fold change (FC)” value with RAW264.7 [2] is recorded as 0.71.
As to `Cn1nccc1C(=O)N1CC(c2cc(F)cc(F)c2)C2[C@H]1C1CCN2CC1` (single isomer, unassigned), the fold induction at 0.3 µM with RAW264.7 [1] was 1.4. The “fold change (FC)” value in the series on RAW264.7 [2] turned out to be 1.16.
The matching figures for `Cl.O=C(N[C@@H]1CNCC[C@H]1c1cccc(F)c1)c1ccc(F)cc1`: 1.64 and 0.91.
The matching figures for `CCN(CC)C(=O)c1ccc(-c2ccnn2C)cc1F`: 1.97 and 1.96.
The matching figures for `CC(=O)N[C@@H]1Cc2ccccc2[C@H]1NC(=O)c1cn[nH]c1-c1cccc(F)c1`: 2.14 and 0.8.
With `Cl.Cn1ncc(Cl)c1-c1ccc(C(=O)N[C@@H]2CNCC[C@H]2c2ccc(F)c(F)c2)cn1`, the fold induction at 0.3 µM with RAW264.7 [1] stood at 1.01. For the same compound, the “fold change (FC)” value in the series on RAW264.7 [2] is listed as 0.27.
`Cl.Cn1nccc1-c1ccc(C(=O)N[C@@H]2CNCC[C@H]2c2cccc(F)c2)c(F)c1`: the fold induction at 0.3 µM in the series with RAW264.7 [1] amounted to 1.54. Besides, the “fold change (FC)” value in the series with RAW264.7 [2] is given as 10.05. The Activity result with RAW264.7 [3] was “Non-Toxic”. For the same compound, the result in the series with RAW264.7 [4] was Active.
As to `Cc1ccc(S(=O)(=O)N2CCN(c3nc4ccccc4nc3S(=O)(=O)c3ccc(F)cc3)CC2)cc1`, the result with RAW264.7 [4] was Active.
On to `Cc1ccc(C(=O)N[C@@H]2CNCC[C@H]2c2cccc(F)c2)o1.Cl`, for which the fold induction at 0.3 µM with RAW264.7 [1] was 1.89. For the same compound, the “fold change (FC)” value with RAW264.7 [2] came to 1.76.
For `Cn1ncc(Br)c1-c1ccc(C(=O)N[C@@H]2CNCC[C@H]2c2ccc(F)c(F)c2)cc1.O=C(O)C(O)C(O)C(=O)O` the same measures were 1.77 and 2.27.
With `Cc1cc(-c2ccnn2C)cnc1C(=O)N[C@@H]1CNCC[C@H]1c1ccc(Cl)c(C(F)(F)F)c1.Cl`, the fold induction at 0.3 µM with RAW264.7 [1] worked out at 1.37. Further, the “fold change (FC)” value with RAW264.7 [2] stood at 0.4.
For `Cc1cc(C(=O)N[C@@H]2CNCC[C@H]2c2ccc(Cl)c(C(F)(F)F)c2)ccc1-c1c(Cl)cnn1C.Cl` the same measures were 4.85 and 1.82.
For `Cl.Cn1ncc(Br)c1-c1ccc(C(=O)N[C@@H]2CNCC[C@H]2c2ccc(F)c(F)c2)cn1` the same measures were 1.32 and 0.56.
In the case of `Cn1nccc1-c1ccc(C(=O)N[C@@H]2CNCC[C@H]2c2ccc(F)c(F)c2)cc1.O=C(O)C(O)C(O)C(=O)O`, the fold induction at 0.3 µM with RAW264.7 [1] turned out to be 0.9. Further, the “fold change (FC)” value with RAW264.7 [2] came out at 3.42.
Take `Cl.Cn1nccc1-c1ccc(C(=O)N[C@H]2CCCNC2)c(F)c1`: in the series on RAW264.7 [1], the fold induction at 0.3 µM came to 2.26. In addition, in the series on RAW264.7 [2], the “fold change (FC)” value is on record as 2.11.
As for `Cl.Cn1ncc(Br)c1-c1ccc(C(=O)N[C@@H]2CNCC[C@H]2c2cccc(F)c2)nc1`, the fold induction at 0.3 µM with RAW264.7 [1] was 1.14. For the same compound, the “fold change (FC)” value with RAW264.7 [2] is 0.78.
As for `Cl.Cn1ncc(Br)c1-c1ccc(C(=O)N[C@@H]2CNCC[C@H]2c2cccc(F)c2)cc1Cl`, the fold induction at 0.3 µM with RAW264.7 [1] was determined as 2.05. Besides, in the series on RAW264.7 [2], the “fold change (FC)” value is on record as 10.12.
Regarding `O=C(NCCN1CCCC(c2ccccc2)C1)c1ccc(-c2ccn[nH]2)cc1` (stereo unspecified), the fold induction at 0.3 µM in the series on RAW264.7 [1] is 1.52. Besides, the “fold change (FC)” value in the series with RAW264.7 [2] is 1.48.
The matching figures for `CCNC(=O)c1ccc(-c2ccnn2C)cc1F`: 1.83 and 2.31.
As for `Cl.Cn1nccc1C(=O)N[C@@H]1CNCC[C@H]1c1cccc(F)c1`, the fold induction at 0.3 µM with RAW264.7 [1] is 2.05. Also, the “fold change (FC)” value in the series on RAW264.7 [2] is 1.62.
For `Cl.Cn1ncc(Cl)c1-c1ccc(C(=O)N[C@@H]2CNCC[C@H]2c2ccc(F)c(F)c2)cc1Cl` the same measures were 1.16 and 1.72.
Regarding `Cl.Cn1nccc1-c1ccc(C(=O)N[C@@H]2CNCC[C@H]2c2ccc(F)c(F)c2)cn1`, the fold induction at 0.3 µM in the series on RAW264.7 [1] stood at 1.23. Besides, the “fold change (FC)” value in the series on RAW264.7 [2] stood at 0.85.
On to `Cn1nccc1-c1ccc(C(=O)Nc2ccc(F)cc2)c(F)c1`, for which the fold induction at 0.3 µM in the series with RAW264.7 [1] is 2.01. In addition, the “fold change (FC)” value in the series on RAW264.7 [2] is 1.63.
The matching figures for `Cl.Cn1ncc(Cl)c1-c1ccc(C(=O)N[C@@H]2CNCC[C@H]2c2ccc(F)c(F)c2)cc1`: 1.5 and 1.97.
For the compound `O=C(NCCN1CCC(c2ccccc2)C1)c1ccc(-c2cc[nH]n2)cc1` (stereo unspecified), in the series with RAW264.7 [1], the fold induction at 0.3 µM was found to be 1.86. Also, the “fold change (FC)” value in the series with RAW264.7 [2] was 2.22.
For `Cc1cc(C(=O)N[C@@H]2CNCC[C@H]2c2cccc(F)c2)ccc1-c1c(Cl)cnn1C.Cl` the same measures were 2.44 and 8.35.
The matching figures for `Cl.O=C(N[C@@H]1CNCC[C@H]1c1cccc(F)c1)c1ccccc1F`: 1.72 and 1.01.
Take `CN(CC1Cc2ccccc2CN1C)C(=O)c1ccc(-c2ccn[nH]2)cc1` (stereo unspecified): in the series with RAW264.7 [1], the fold induction at 0.3 µM turned out to be 1.14. The “fold change (FC)” value with RAW264.7 [2] worked out at 2.35.
As to `O=C1NCCN(C(=O)c2ccc(-c3cc[nH]n3)cc2)C1Cc1ccccc1` (stereo unspecified), in the series with RAW264.7 [1], the fold induction at 0.3 µM was determined as 1.53. The “fold change (FC)” value in the series with RAW264.7 [2] is given as 1.33.
For `Cc1cc(-c2ccnn2C)cnc1C(=O)N[C@@H]1CNCC[C@H]1c1cccc(F)c1.Cl` the same measures were 1.99 and 0.95.
As for `COc1cccc(-c2noc(-c3nn(-c4ccc(Cl)cc4)c4ccccc34)n2)c1`, in the series on RAW264.7 [4], the outcome was Active.
For `CC(C)C[C@H](NC(=O)[C@H](Cc1ccccc1)NC(=O)C[C@H](NC(=O)c1ccc2ccccc2c1)c1ccccc1)C(=O)[C@]1(C)CO1`, in the series on RAW264.7 [4], the result was Active.
Still for that read-out and setting: as for `COc1ccc(S(=O)(=O)Nc2ccc(OC)c(-c3ccc(O)cc3)c2)cc1`, the entry is “Active”; as for `O=C(Nc1n[nH]c(=O)c2ccccc12)c1cccc(C(=O)N2CCN(C(=O)C3CC3)CC2)c1`, “Active”.
As to `Cc1ccc(C(=O)N[C@@H]2CNCC[C@H]2c2cccc(F)c2)s1.Cl`, in the series on RAW264.7 [1], the fold induction at 0.3 µM was 1.54. In addition, in the series on RAW264.7 [2], the “fold change (FC)” value worked out at 1.44.
